Assay results published in ChEMBL document CHEMBL3108761, “Phenanthroline-2,9-bistriazoles as selective G-quadruplex ligands” (Eur J Med Chem, 2014).
Calls of active or inactive are those of the source. The rule behind the calls is not given here.

How the values were obtained:
Homo sapiens [1] = species: Homo sapiens; test: Binding affinity to human telomeric 5'-FAMd(G3[T2AG3]3)-TAMRA-3' assessed as melting temperature at 2 uM by FRET assay
Outline: (§1)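 K+ buffer: 10 mM KCl, 100 mM LiCl, 10 mM cacodylate, pH 7.3. FAM/TAMRA dual-labelled probes were diluted to 400 nM, annealed at 85 °C for 10 min and cooled to room temperature, then mixed with ligand at the stated concentration. FAM was excited at 492 nm and read at 516 nm every 0.5 °C from 25 to 100 °C, with a 30 s hold before each reading. ΔTm was taken against a buffer-only control, in triplicate.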

Homo sapiens [2] = species: Homo sapiens; test: Displacement of thiazole orange from 5'-CA2TCG2ATCGA2T2CGATC2GAT2G-3' (unknown origin) assessed as reduction of fluorescence at 2.5 uM by G4-FID assay
Outline: (§2)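 Done at 20 °C in 10 mM sodium cacodylate pH 7.3 with 100 mM KCl; 22AG was also run with 100 mM NaCl. 0.25 µM prefolded DNA carried thiazole orange: 0.50 µM for 22AG and c-KIT, 0.75 µM for ds26. Ligand was titrated from 0.2 to 10 equivalents, with 3 min equilibration per step. Displacement = 100 − (FA/FA0 × 100), from emission area 510–750 nm (excitation 501 nm). DC50 was taken as 50% displacement; otherwise the displacement at 2.5 µM ligand is given.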

Homo sapiens [3] = species: Homo sapiens; test: Binding affinity to human telomeric 5'-FAMd(G3[T2AG3]3)-TAMRA-3' in Na+ solution assessed as melting temperature at 2 uM by FRET assay
Outline: (§3)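 Telomeric FRET probe in Na+ buffer: 100 mM NaCl, 10 mM LiCl, 10 mM cacodylate, pH 7.3. Probe was diluted to 400 nM and annealed at 85 °C for 10 min, then cooled to room temperature; ligand was added at the stated concentration. Emission at 516 nm (excitation 492 nm) was read in 0.5 °C steps from 25 to 100 °C, with a 30 s hold per step. ΔTm versus buffer control, triplicate.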

Homo sapiens [4] = species: Homo sapiens; test: Binding affinity to c-KIT G-quadruplex 5'-FAM-G3CG3CGCGAG3AG4-TAMRA-3' (unknown origin) assessed as melting temperature at 1 uM by FRET assay; outline: as §1
Homo sapiens [5] = species: Homo sapiens; test: Ratio of Kd for c-KIT G-quadruplex 5'-biotin-d[T9G3CG3CGCGAG3AG4]-3' (unknown origin) to Kd for human telomeric 5'-biotin-d[T7(T2AG3)4]-3'
Homo sapiens [6] = species: Homo sapiens; test: Binding affinity to hairpin 5'-FAM-TATAGCTATAT7ATAGCTATA-TAMRA-3' (unknown origin) assessed as melting temperature at 0.5 uM by FRET assay; outline: as §1
Homo sapiens [7] = species: Homo sapiens; test: Displacement of thiazole orange from human telomeric 5'-AG3(T2AG3)3-3' (unknown origin) in Na+ solution assessed as reduction of fluorescence by G4-FID assay; outline: as §2
Homo sapiens [8] = species: Homo sapiens; test: Binding affinity to human telomeric 5'-FAMd(G3[T2AG3]3)-TAMRA-3' assessed as melting temperature at 0.5 uM by FRET assay; outline: as §1
Homo sapiens [9] = species: Homo sapiens; test: Binding affinity to c-KIT G-quadruplex 5'-FAM-G3CG3CGCGAG3AG4-TAMRA-3' (unknown origin) assessed as melting temperature at 0.5 uM by FRET assay; outline: as §1
Homo sapiens [10] = species: Homo sapiens; test: Binding affinity to human telomeric 5'-FAMd(G3[T2AG3]3)-TAMRA-3' assessed as melting temperature at 1 uM by FRET assay; outline: as §1
Homo sapiens [11] = species: Homo sapiens; test: Displacement of thiazole orange from human telomeric 5'-AG3(T2AG3)3-3' (unknown origin) in K+ solution assessed as reduction of fluorescence by G4-FID assay; outline: as §2
Homo sapiens [12] = species: Homo sapiens; test: Binding affinity to human telomeric 5'-FAMd(G3[T2AG3]3)-TAMRA-3' in Na+ solution assessed as melting temperature at 0.5 uM by FRET assay; outline: as §3
[13] = Binding affinity to c-KIT G-quadruplex 5'-biotin-d[T9G3CG3CGCGAG3AG4]-3' (unknown origin) assessed as dissociation constant by surface plasmon resonance assay; parameters: species or system Homo sapiens
Outline: (§4)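 Biotinylated DNA was annealed in 20 mM Tris-HCl, 200 mM KCl, pH 7.4, and captured on a streptavidin chip at ~400 RU. Running buffer: 20 mM KH2PO4, 150 mM KCl, 0.005% P20, 0.5 mM EDTA, pH 7.4. Ligand at 10–1000 nM was injected for 120 s in random order, with blank flow-cell subtraction. KD came from a steady-state affinity fit of Req against concentration; "not detected" means no significant binding at 1 µM.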

Homo sapiens [14] = species: Homo sapiens; test: Binding affinity to c-KIT G-quadruplex 5'-FAM-G3CG3CGCGAG3AG4-TAMRA-3' (unknown origin) assessed as melting temperature at 2 uM by FRET assay; outline: as §1
[15] = Binding affinity to human telomeric 5'-biotin-d[T7(T2AG3)4]-3' assessed as dissociation constant (KD) by surface plasmon resonance assay; outline: as §4
Homo sapiens [16] = species: Homo sapiens; test: Displacement of thiazole orange from c-KIT G-quadruplex 5'-G3CG3CGCGAG3AG4-3' (unknown origin) assessed as reduction of fluorescence by G4-FID assay; outline: as §2
Homo sapiens [17] = species: Homo sapiens; test: Displacement of thiazole orange from human telomeric 5'-AG3(T2AG3)3-3' (unknown origin) assessed as reduction of fluorescence at 2.5 uM by G4-FID assay; outline: as §2
Homo sapiens [18] = species: Homo sapiens; test: Binding affinity to hairpin 5'-FAM-TATAGCTATAT7ATAGCTATA-TAMRA-3' (unknown origin) assessed as melting temperature at 1 uM by FRET assay; outline: as §1
Homo sapiens [19] = species: Homo sapiens; test: Binding affinity to human telomeric 5'-AG3(T2AG3)3-3' by circular dichroism spectroscopy
Outline: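 DNA at 2 µM final in 10 mM Tris-HCl, 100 mM KCl, pH 7.4 was annealed at 95 °C for 10 min and slowly cooled. Ligand was then added at several final concentrations. Spectra were recorded from 220 to 320 nm in a 5 mm cell at 25 °C, averaged over five scans and buffer-corrected, to assess whether the G-quadruplex fold was retained.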

Homo sapiens [20] = species: Homo sapiens; test: Binding affinity to human telomeric 5'-FAMd(G3[T2AG3]3)-TAMRA-3' in Na+ solution assessed as melting temperature at 1 uM by FRET assay; outline: as §3
[21] = Binding affinity to hairpin 5'-biotin-d[T10ATAGCTATAT7ATAGCTATA]-3' (unknown origin) assessed as dissociation constant by surface plasmon resonance assay; parameters: species or system Homo sapiens; outline: as §4
Homo sapiens [22] = species: Homo sapiens; test: Binding affinity to c-KIT G-quadruplex 5'-G3CG3CGCGAG3AG4-3' (unknown origin) by circular dichroism spectroscopy
Homo sapiens [23] = species: Homo sapiens; test: Binding affinity to hairpin 5'-biotin-d[T10ATAGCTATAT7ATAGCTATA]-3' (unknown origin) assessed as melting temperature at 1 uM by surface plasmon resonance assay; outline: as §4

| ΔTm (Homo sapiens [1]) [°C] | ΔTm (Homo sapiens [3]) [°C] | ΔTm (Homo sapiens [4]) [°C] | Ratio (Homo sapiens [5]) | ΔTm (Homo sapiens [6]) [°C] | ΔTm (Homo sapiens [8]) [°C] | ΔTm (Homo sapiens [9]) [°C] | ΔTm (Homo sapiens [10]) [°C] | ΔTm (Homo sapiens [12]) [°C] | Kd [13] [nM] | ΔTm (Homo sapiens [14]) [°C] | Kd [15] [nM] | ΔTm (Homo sapiens [18]) [°C] | ΔTm (Homo sapiens [20]) [°C] | Kd [21] [nM] | inhibition (Homo sapiens [23]) | SMILES | other results |
| --- | --- | --- | --- | --- | --- | --- | --- | --- | --- | --- | --- | --- | --- | --- | --- | --- | --- |
| 22 | 16.4 | 16.1 | 2 | 1.6 | 12.2 | 11.4 | 18 | 6.6 | 28 | 18.4 | 57 | 2.8 | 11.4 | 1060 | – | N=C(N)NCCCn1cc(-c2ccc3ccc4ccc(-c5cn(CCCNC(=N)N)nn5)nc4c3n2)nn1 | inhibition (Homo sapiens [2]): 21%; Q50 (Homo sapiens [7]): > 2.5 µM; Q50 (Homo sapiens [11]): 0.94 µM; Q50 (Homo sapiens [16]): 0.25 µM; inhibition (Homo sapiens [17]): 47%; Activity (Homo sapiens [19]): Active; Activity (Homo sapiens [22]): Active |
| 18.1 | – | 13.9 | 2 | 0.8 | 5.1 | 10.3 | 15.1 | – | 35 | 15.9 | 176 | 1.3 | – | – | inactive | CC(C)/N=C(/NCCCCn1cc(-c2ccc3ccc4ccc(-c5cn(CCCCN/C(=N\C(C)C)NC(C)C)nn5)nc4c3n2)nn1)NC(C)C | – |
| 18.9 | – | 13.9 | 2 | 1.2 | 11 | 11 | 15 | – | 50 | 16.4 | 75 | 2.5 | – | 1120 | – | N=C(N)NCCn1cc(-c2ccc3ccc4ccc(-c5cn(CCNC(=N)N)nn5)nc4c3n2)nn1 | – |
| 21.8 | – | 16.8 | 2 | 1.7 | 12.2 | 13.8 | 17.3 | – | 29 | 18.5 | 61 | 3.7 | – | 1020 | – | N=C(N)NCCCCn1cc(-c2ccc3ccc4ccc(-c5cn(CCCCNC(=N)N)nn5)nc4c3n2)nn1 | – |
| 14.5 | 8.8 | 12 | 13 | 0.7 | 3.2 | 8.3 | 9.5 | 2.8 | 33 | 14.6 | 440 | 1.3 | 4.3 | – | inactive | CC(C)/N=C(/NCCCn1cc(-c2ccc3ccc4ccc(-c5cn(CCCN/C(=N\C(C)C)NC(C)C)nn5)nc4c3n2)nn1)NC(C)C | – |
| 13.6 | – | 10.4 | 13 | 0.7 | 4.2 | 7.4 | 9.7 | – | 40 | 12.5 | 567 | 1.1 | – | – | inactive | CC(C)/N=C(/NCCn1cc(-c2ccc3ccc4ccc(-c5cn(CCN/C(=N\C(C)C)NC(C)C)nn5)nc4c3n2)nn1)NC(C)C | – |
| 6.8 | – | 4.9 | 2 | 0.4 | 4.4 | 3.7 | 5.5 | – | 47 | 6.2 | 139 | 0.6 | – | 1180 | – | NCCn1cc(-c2ccc3ccc4ccc(-c5cn(CCN)nn5)nc4c3n2)nn1 | – |
| 15.8 | – | 13.6 | 2 | 1 | 10.1 | 11.1 | 12.9 | – | 50 | 15.2 | 115 | 1.3 | – | 1060 | – | NCCCCn1cc(-c2ccc3ccc4ccc(-c5cn(CCCCN)nn5)nc4c3n2)nn1 | – |
| 16.1 | 11.9 | 11.8 | 2 | 1.1 | 10.3 | 9.8 | 13.3 | 5.1 | 45 | 13.9 | 75 | 1.2 | 8.4 | 914 | – | NCCCn1cc(-c2ccc3ccc4ccc(-c5cn(CCCN)nn5)nc4c3n2)nn1 | – |

| SMILES | ΔTm (Homo sapiens [1]) [°C] | ΔTm (Homo sapiens [3]) [°C] | ΔTm (Homo sapiens [4]) [°C] | Ratio (Homo sapiens [5]) | ΔTm (Homo sapiens [6]) [°C] | ΔTm (Homo sapiens [8]) [°C] | ΔTm (Homo sapiens [9]) [°C] | ΔTm (Homo sapiens [10]) [°C] | ΔTm (Homo sapiens [12]) [°C] | Kd [13] [nM] | ΔTm (Homo sapiens [14]) [°C] | Kd [15] [nM] | ΔTm (Homo sapiens [18]) [°C] | ΔTm (Homo sapiens [20]) [°C] | Kd [21] [nM] | inhibition (Homo sapiens [23]) | other results |
| --- | --- | --- | --- | --- | --- | --- | --- | --- | --- | --- | --- | --- | --- | --- | --- | --- | --- |
| C[n+]1ccc(-c2c3nc(c(-c4cc[n+](C)cc4)c4ccc([nH]4)c(-c4cc[n+](C)cc4)c4ccc([nH]4)c(-c4cc[n+](C)cc4)c4nc2C=C4)C=C3)cc1 | > 35 | – | > 25 | – | 9.3 | 19.7 | > 25 | 23.1 | – | – | – | – | 14.8 | – | – | – | – |
